Eight compounds from ChEMBL document CHEMBL3608239, “Identification and optimisation of a 4',5-bisthiazole series of selective phosphatidylinositol-3 kinase alpha inhibitors” (Bioorg Med Chem Lett, 2015) can be followed below.

The nature of data set [1]: Permeability of the compound from basolateral to apical side in human Caco2 cells. In kind it is ADME, cell-based. The note with it: Caco-2, read-out: permeability.
A short description of data set [2]: Permeability of the compound from apical to basolateral side in human Caco2 cells. It is filed as ADME, cell-based. The note with it: Caco-2, read-out: permeability.
A short description of data set [3]: Plasma concentration in athymic nude mouse at 10 mg/kg, iv after 2 hrs. In kind it is ADME, organism-based. In a few lines: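 Female athymic nude mice, conscious, with free access to food, given a bolus intravenous dose of 10 mg kg-1. Plasma levels measured 1 and 2 h after dosing.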
Data set [4] in a line: Oral bioavailability in Sprague-Dawley rat at 3 mg/kg. As to conditions: in vivo. In kind it is ADME, organism-based. In outline: (§1)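 Female Sprague-Dawley rats, conscious, permanently cannulated, with free access to food. Dosed 1.0 mg kg-1 intravenously or 3.0 mg kg-1 orally as a suspension. Blood levels followed from 5 min to 48 h after dosing.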
Another data set deals with Rattus norvegicus. The data set is described as follows: Volume of distribution in Sprague-Dawley rat at 3 mg/kg, po. The note with it: in vivo. In kind it is ADME, organism-based. In outline: as §1

As to `Cc1nc(NC(=O)N2CCC[C@H]2C(N)=O)sc1-c1ccc(S(C)(=O)=O)c(F)c1`, in data set [1], the Papp B→A amounted to 7.7 ×10⁻⁶ cm/s. In addition, in data set [2], the Papp A→B came out at 1.4 ×10⁻⁶ cm/s.
For the compound `Cc1nc(NC(=O)N2CCC[C@@]2(C)C(N)=O)sc1-c1csc(C(C)(C)C)n1`, in data set [1], the Papp B→A turned out to be 17.4 ×10⁻⁶ cm/s. In data set [3], this compound displayed a concentration at 2 h below 50 nM. The Papp A→B in data set [2] amounted to 14.5 ×10⁻⁶ cm/s.
On to `Cc1nc(NC(=O)N2CC[C@H](C)[C@H]2C(N)=O)sc1-c1csc(C(C)(C)C)n1`, for which the Papp B→A in data set [1] came out at 17.4 ×10⁻⁶ cm/s. For the same compound, in data set [2], the Papp A→B is 11.1 ×10⁻⁶ cm/s.
The matching figures for `Cc1nc(NC(=O)N2CC[C@H](O)[C@H]2C(N)=O)sc1-c1csc(C(C)(C)C)n1`: 12.4 ×10⁻⁶ cm/s and 0.9 ×10⁻⁶ cm/s.
The matching figures for `Cc1nc(NC(=O)N2C[C@H](F)C[C@H]2C(N)=O)sc1-c1csc(C(C)(C)C)n1`: 20.7 ×10⁻⁶ cm/s and 5.5 ×10⁻⁶ cm/s.
The matching figures for `Cc1nc(NC(=O)N2C[C@H](O)C[C@H]2C(N)=O)sc1-c1csc(C(C)(C)C)n1`: 8.4 ×10⁻⁶ cm/s and 0.7 ×10⁻⁶ cm/s.
With `Cc1nc(NC(=O)N2C[C@@H](O)C[C@H]2C(N)=O)sc1-c1csc(C(C)(C)C)n1`, in data set [1], the Papp B→A stood at 20.8 ×10⁻⁶ cm/s. For the same compound, in data set [2], the Papp A→B came to 1.2 ×10⁻⁶ cm/s.
On to `Cc1nc(NC(=O)N2C[C@H](N(C)C)C[C@H]2C(N)=O)sc1-c1csc(C2(C)CC2)n1`, for which the bioavailability in data set [4] was found to be 59%. This compound gave a Vd with Rattus norvegicus of 3.3 L/kg.
